# Measured values published in PubChem BioAssay AID2805 (Sanford-Burnham Center for Chemical Genomics, 2010).
# Among all 330,000 compounds or so, about 780 (0.24%) were called active. What follows is part of a selection rich in actives, with near analogues and random picks from the rest. A number with no mark means an inactive call.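 Rule for the calls: active = activation factor of at least 2 at 20 µM; inactive = the rest.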
# Test system: intestinal alkaline phosphatase [Mus musculus]
# Assay: mouse intestinal phosphatase enzyme activation – biochemical, luminescence, uHTS, primary screen (AID 2805)
# Conditions: muIAP, CDP-Star luminescence, 30 min; at 10 µM; stronger effect = higher value; 1 = vehicle-only enzyme signal, 0 = enzyme-free wells
# Outline: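 System: Mouse IAP enzyme | Also added: CDP-Star substrate | Dosing: Compounds dispensed in DMSO | Schedule: 30 min enzyme-substrate-compound incubation at room temperature | Technique: Chemiluminescence readout | Control set: DMSO-only wells and no-enzyme negative control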
row,SMILES,activation factor
1,COc1cc(OC)cc(-c2nc3ccccc3c(=O)n2NC(=O)c2cccnc2Cl)c1,0.962
2,Cc1c(Cl)cccc1NC(=O)NCCCN1CCCC1=O,1.01
3,COCCCNC(=S)NCCNc1nc2cc(C)c(C)cc2cc1C#N,1.01
4,O=C(CN1CCN(Cc2ccccc2)CC1)Nc1ccc(F)c(F)c1,1.1
5,CCNS(=O)(=O)c1ccc(NC(=O)Nc2cccc(C(F)(F)F)c2)cc1,2.22 (active)
6,Cc1cc(C)cc(NC(=O)NC2CCN(CC(=O)Nc3cccc(Cl)c3C)CC2)c1,5.45 (active)
7,Cc1noc(C)c1CSc1nc2cc(S(=O)(=O)N3CCOCC3)ccc2o1,0.946
8,S=C(Nc1ccc(Br)cc1)NC1CCN(Cc2ccccc2)CC1,1.46
9,S=C(NCc1cccs1)Nc1ccc(Cl)cc1,1.5
10,Cc1cccc(-c2oc3ccc(-c4ccc5c(c4)OCO5)cc3c2C#Cc2cncn2C)c1,0.937
11,CCc1ccc(-n2c(SCc3cc(=O)n4cc(Br)ccc4n3)nc3[nH]ncc3c2=O)cc1,0.976
12,COc1ccc(NC(=O)Nc2ccc3c(c2)C(=O)N([C@H](C)CO)C[C@H](C)[C@@H](CN(C)C(=O)Nc2ccc4c(c2)OCO4)O3)cc1,2.74 (active)
13,Fc1ccccc1COc1ccccc1CNCc1ccncc1,0.935
14,CC(NC(=S)Nc1ccc(OC(F)F)cc1)c1ccc(F)cc1 (stereo not given),2.2 (active)
15,O=C(COc1ccccc1F)NNC(=O)c1cc(Br)ccc1Cl,0.932
16,CCn1cc(CN2CCC(C(=O)Nc3cccc(-c4cccc(Cl)c4)c3)CC2)c(C)n1,3.39 (active)
17,C=C(Br)Cn1c(CCCC)nc2ccccc21,0.968
18,COc1ccc(NC(=O)c2cn(-c3ccccc3)nc2SC)cc1,3.32 (active)
19,COc1ccc(CCNC(=O)C2CCCN(Cc3nc(-c4cccc(Cl)c4)oc3C)C2)cc1OC (stereo not given),0.883
20,COc1ccc(NC(=O)c2cc(-c3ccc(C)o3)nc3ccccc23)cc1,0.934
21,COc1cccc(NC(=O)C2c3cc(OC)c(OC)cc3C(=O)N(C)C2c2cccnc2)c1 (stereo not given),0.967
22,COc1cccc(C(=O)NCCSc2ccc(Br)cc2)c1,1.14
23,CS(=O)(=O)Nc1ccc(C(=O)N2CCCC2)cc1,0.947
24,Cc1cc(C)cc(NC(=S)NCCc2c[nH]c3ccccc23)c1,1.3

row,SMILES,activation factor
1,O=C(CSc1nnc(Cn2cnc3ccccc32)o1)c1ccccc1,0.997
2,CC(=O)N1CCN(CC(=O)Nc2ccc(C)c(F)c2)CC1,1.06
3,COc1cc(NC(=O)Nc2ccc(C)cc2)cc([N+](=O)[O-])c1,0.983
4,CCN(C[C@H]1N[C@@](CC)(C(=O)OC)[C@H]2C(=O)N(Cc3ccccc3)C(=O)[C@@H]12)S(=O)(=O)c1ccc(C(F)(F)F)cc1,1.06
5,COc1cc(CN2CCN(Cc3ccc(C)cc3)CC2)c([N+](=O)[O-])cc1OC,0.893
6,CN(Cc1ccccc1)C(=O)COC(=O)/C=C/c1ccc2c(c1)OCO2,0.965
7,Cc1cc(=O)[nH]c(Nc2cccc(Br)c2)n1,1.07
8,Cc1cc(=O)n2nc(N3CCCC(C(=O)N4CCN(C)CC4)C3)sc2n1 (stereo not given),0.986
9,CC(C(=O)O)N1C(=O)c2cccc3cccc1c23 (stereo not given),1.02
10,COc1ccc(C)cc1NC(=O)NCCCCc1ccccc1,1.36
11,Cc1ccc(C)c(S(=O)(=O)N2CCCOC2CNC(=O)C(=O)NC2CCCCC2)c1 (stereo not given),1.04
12,Cc1cccc(NC(=S)NCCN(C2CCCCC2)C2CCCC2)c1,2.13 (active)
13,Nc1nnc(SCC(=O)NC2CCCc3ccccc32)s1 (stereo not given),1
14,COCCn1c(C)cc(C(=O)CN2c3cccc4cccc(c34)S2(=O)=O)c1C,1.06
15,CN(Cc1ccc(F)cc1)C(=O)COc1ccc2ccccc2c1,1
16,CCc1nn(CCCC(=O)NC(C)c2ccccc2)c(=O)c2cc3occc3n12 (stereo not given),0.908
17,O=C(NCC1CCCO1)c1ccccc1-c1nc(-c2ccccc2Cl)no1 (stereo not given),0.926
18,COC(=O)c1ccc(NC(=O)Nc2ccc(C)cc2)cc1,2.13 (active)
19,S=C(NCc1ccc(Cl)cc1)NC12CC3CC(CC(C3)C1)C2,3.89 (active)
20,N#CC1=C(N)Oc2[nH]c(=S)[nH]c(=O)c2C12C(=O)Nc1ccccc12 (stereo not given),1
21,C[N+]1(CC(O)COc2ccccc2)CCN(C(=O)c2ccc([N+](=O)[O-])cc2)CC1 (stereo not given),0.943
22,O=C(NCCOc1ccccc1Cl)C(=O)Nc1ccccc1,0.98
23,Cc1ccoc1C(=O)Nc1cccc(Oc2ccccc2)c1,0.9
24,O=C1CCC([N+](=O)[O-])C(c2ccccc2Br)N1 (stereo not given),1.03

row,SMILES,activation factor
1,CC1(C)CC(=O)c2sc(N)nc2C1,0.979
2,CCc1ccccc1N1CN(Cc2ccco2)CNC1=S,0.992
3,O=C(NCC1CCN(Cc2ccccc2Cl)CC1)Nc1cccc(Cl)c1,3.53 (active)
4,C[C@H](CO)N1C[C@H](C)[C@@H](CN(C)C(=O)Nc2ccc3c(c2)OCO3)Oc2c(cccc2N(C)C)C1=O,0.974
5,CCN1CCN(C(=O)c2cc3cc4ccc(OC)cc4nc3s2)CC1,1.07
6,O=C(CN1C(=O)NC2(CCCCC2)C1=O)N1CCN(C(=O)c2cccs2)CC1,0.968
7,CN1CCN(C(CNS(=O)(=O)c2cccs2)c2cccnc2)CC1 (stereo not given),0.991
8,COc1cc(NC(=S)NCc2ccc(S(N)(=O)=O)cc2)cc(OC)c1,1.06
9,COCCNC(=O)c1ccc(S(=O)(=O)c2ccc(Cl)cc2)c(NC(C)=O)c1,0.896
10,CCOc1ccccc1C(=O)NC1CC2CCCC(C1)N2Cc1ccccc1 (stereo not given),0.947
11,COc1c(O)cccc1-c1nnn(CCC(=O)OCC(=O)c2ccccc2)n1,0.984
12,CC(C)c1ccc(NC(=O)NC2CCCCC2)cc1,1.77
13,C/C(=N\Nc1nc2ccccc2[nH]1)c1cccs1,1.07
14,O=C(OCC1O[C@@H](OC(=O)c2cc(O)c(O)c(O)c2)[C@@H](OC(=O)c2cc(O)c(O)c(O)c2)[C@@H](OC(=O)c2cc(O)c(O)c(O)c2)[C@@H]1OC(=O)c1cc(O)c(O)c(O)c1)c1cc(O)c(O)c(O)c1 (stereo not given in full),0.831
15,CN(c1cccc(NC(=O)c2ccc(CN3CCc4ccccc4C3)cc2)c1)S(C)(=O)=O,1.06
16,CC(C)CNC(=S)Nc1ccc(F)cc1,1.15
17,COCc1cc(=O)n2[nH]c(C)c(-c3ccccc3)c2n1,1.04
18,COc1cc(NC(=O)NCC2CCN(Cc3ccc(C)cc3)CC2)cc(OC)c1OC,2.24 (active)
19,Cc1cccc(CN2CCC(CNC(=O)Nc3ccc(F)c(Cl)c3)CC2)c1,3.26 (active)
20,COc1cc(NC(=O)C2=CC(c3ccc(C)cc3)=NS(=O)(=O)N2C)cc(OC)c1OC,0.84
21,CCCn1nnnc1NC(=O)COc1ccc(Cl)cc1C,0.94
22,CCN(CC(=O)Nc1ccccc1C(=O)NC1CC1)Cc1cccs1,0.951
